Screening data deposited in PubChem BioAssay by several laboratories.
Sampled rows, rich in hits. Any-hit rate of the full collection: about 1.5%.
Hep lipid drop – inhibitors of hepatocyte lipid droplet formation, primary screen, imaging, high-throughput imaging, BODIPY stain | AML12 mouse hepatocytes, oleate lipid droplets | inhibition, % at 6.5 µM | actives 0.4% (n = 240,000);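 active means lipid droplet intensity inhibited by at least 50%, with more than 500 cells counted; inconclusive means wells with under 300 cells, treated as cytotoxic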
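Assay system: AML12 mouse liver cells | Compound dosing: One dose, 6.5 µM compound | Read-out basis: Droplet intensity reduction, % inhibition | Measured by: Fluorescence imaging, 20x objective, two fields per well | Schedule: Overnight treatment with compound plus oleate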
PPC-1+TRAIL kill – compounds killing PPC-1 cancer cells with TRAIL present, primary screen, TRAIL potentiator project, ATPLite luminescence, uHTS; PPC-1 cells + TRAIL, ATPLite viability luminescence; cell killing (% activity), % at 4 µM or 5 µM; actives 0.41% (n = 220,000);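 active means cell killing above 50% in the first pass at 4 µM, then a duplicate retest at 5 µM averaging 50% or more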;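 further: plate controls were cells with TRAIL plus DMSO for no effect and medium-only wells lacking cells for full effect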
TAG inh – inhibitors of triacylglycerol accumulation, primary screen, cell-based, uHTS, fluorescence, H9c2; H9c2 cells, Nile Red lipid (TAG) fluorescence; cells loaded with 200 µM oleic acid; inhibition, % at 12.5 µM; actives 0.66% (n = 230,000); AID 651582, 2012;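 active means pattern-corrected inhibition of lipid staining of at least 50% with the nuclear-stain viability signal not falling by more than 50%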;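 further: 0% = DMSO wells and 100% = triacsin C control wells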
STAT1 inh – STAT1 signaling inhibitors, primary screen, cell-based, HTS, luciferase reporter; NIH 3T3 STAT1-luciferase reporter, IFN-gamma, luminescence; inhibition, % at 5.5 µM; actives 0.35% (n = 200,000);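 active means inhibition above a set limit, the mean inhibition across all tested compounds plus 3 SD, cut at about 34% in these data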;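 further: 0% = IFN-gamma with DMSO and 100% = IFN-gamma with 300 µM nifuroxazide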
Platelet DG rel – inhibitors of platelet dense granule secretion, primary screen, cell-based, MLPCN, human platelets. human platelet-rich plasma, SFLLRN dense granule ATP release, luminescence. inhibition, %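 (compounds screened at 7.5 µM in platelet-rich plasma)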. actives 0.22% (n = 300,000);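 active means mean replicate score, as percent of positive control, at or above 50; inconclusive means mean below 50 but at least one replicate at or above 50; inactive means mean and every replicate below 50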
STAT3 inh-1 – IL-6 driven STAT3 reporter inhibitors, primary screen, U3A cells, luciferase, luminescence, MLSCN library. IL-6 STAT3-luciferase reporter; host cell line lacks STAT1. inhibition, % at 5.5 µM. actives 0.89% (n = 190,000);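 active means inhibition above the mean inhibition across all screened compounds plus 3 SD, cut at about 44% in these data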;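 further: 0% = DMSO only wells and 100% = 100 µM nifuroxazide control wells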
STAT3 inh-2 – STAT3 reporter inhibitors, retest of hits, confirmation, U3A cells, luciferase, luminescence; shares compounds with STAT3 inh-1; IL-6 STAT3 luciferase reporter; cell line lacks STAT1; inhibition, % at 5.7 µM; actives 45% (n = 1,200); AID 1265, 2008;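 active means inhibition above the hit cutoff computed for the primary STAT3 screen, cut at about 44% in these data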;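 further: 0% = IL-6 plus DMSO and 100% = IL-6 plus nifuroxazide control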
NFkB inh STAT3ct – NF-kB reporter inhibitors in human cells, confirmation, counter-screen for STAT3 inhibitor project, cell-based, HEK293T, luciferase, TNF-alpha stimulus; inhibition, % at 5.7 µM; actives 36% (n = 1,200); shares compounds with STAT3 inh-1; TNF-alpha induced; AID 1308, 2008;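 active means inhibition above the mean of solvent-only control wells plus 3 SD, cutoff set per campaign, cut at about 13% in these data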;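 further: 0% = TNF-alpha with DMSO and 100% = TNF-alpha with MG high control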
STAT1 inh STAT3c – STAT1 reporter inhibitors, IFN-gamma induced, confirmation, counter-screen for STAT3 inhibitor project, cell-based, NIH 3T3, luciferase luminescence. actives 27% (n = 1,200). shares compounds with STAT3 inh-1. inhibition, % at 5.7 µM. NIH 3T3 STAT1-luciferase reporter;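 active means inhibition above the mean plus 3 SD of solvent-only control wells, limit set per screening run, cut at about 16% in these data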;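 further: 0% = DMSO with IFN-gamma and 100% = nifuroxazide control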
PPC1 cytotox – cytotoxicity in PPC-1 cells, confirmation, cytotoxicity control for TRAIL apoptosis potentiator project, cell-based, ATP content luminescence; shares compounds with PPC-1+TRAIL kill; PPC-1 viability, ATPlite luminescence, overnight; cytotoxicity, % at 5 µM; actives 50% (n = 1,200);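 active means reconfirmed compounds whose average cytotoxicity reaches 50% or more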;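 further: 0% = DMSO-treated cells and 100% = wells holding medium but no cells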
* marks the source's active call; other numbers are inactive results; ? = inconclusive; / = no result given.

SMILES | Hep lipid drop | PPC-1+TRAIL kill | TAG inh | STAT1 inh | Platelet DG rel | STAT3 inh-1 | others
c1coc(CN2Cc3ccccc3-n3nncc3C2)c1 | / | / | -16 | / | / | /
COc1cc2c3c(c1OC)Oc1ccc(cc1)C[C@H]1c4c(cc(OC)c(OC)c4Oc4ccc(cc4)C[C@@H]3N(C)CC2)CCN1C | / | / | 86* | / | / | /
CCNC(=O)C1OC(n2cnc3c(N)ncnc32)C(O)C1O (stereo not given) | / | / | 22 | 2 | 95* | 3
CNC(=O)c1cccn(Cc2cc(C(F)(F)F)cc(C(F)(F)F)c2)c1=O | 2 | -3 | -9 | 21 | 3 | 28
N/C(=N\N=C/c1ccc(-c2ccc(O)c(C(=O)O)c2)o1)N[N+](=O)[O-] | / | -20 | / | 4 | 8 | 11
Cn1nc(-c2ccc(OCC(=O)N3CCN(Cc4ccccc4)CC3)cc2)c2ccccc2c1=O | -52 | 15 | / | 19 | 14 | 60* | STAT3 inh-2=49*;NFkB inh STAT3ct=20*;STAT1 inh STAT3c=17*
O=C1NC(=O)C(Nc2ccccc2)C(=O)N1 | / | / | 1 | / | / | /
CC(=O)OCC12CC(OC(=O)CC(C)C)C(C)=CC1OC1C(O)C(OC(C)=O)C2(C)C12CO2 (stereo not given) | / | / | 104 | / | / | /
O=C1Nc2ccccc2/C1=C/c1cnc[nH]1 | / | -26 | / | -19 | -6 | 57*
S=P(NCCSCc1ccccc1)(N1CC1)N1CC1 | / | / | 9 | / | / | /
CN1C(=O)C(C)(C2=CCCCC2)C(=O)NC1=S (stereo not given) | / | / | 3 | / | / | /
CN1CCC(N(C)c2nc(-c3ccc([N+](=O)[O-])cc3)nc3ccccc23)CC1 | 17 | 27 | 59* | 6 | -8 | -18
CC(C)(C)n1cc(C(=O)c2ccc3ccccc3c2O)cn1 | -4 | 42 | -1 | 30 | -1 | 65* | STAT3 inh-2=13;NFkB inh STAT3ct=-32;STAT1 inh STAT3c=-133
ClCCN(CCCl)c1ccc(-n2cnc3c(Cl)ncnc32)cc1 | / | / | 28 | / | / | /
CN(C)C(=O)Oc1ccc(OCc2nc3ccccc3[nH]2)cc1 | -25 | 46 | / | -4 | ? | 58* | STAT3 inh-2=29;NFkB inh STAT3ct=5;STAT1 inh STAT3c=-3
O=c1[nH]c(=O)n(CCC2=CCCCC2)c(O)c1C=NC1CCN(Cc2ccccc2)CC1 | / | -2 | -11 | 0 | / | 62* | STAT3 inh-2=69*;NFkB inh STAT3ct=30*;STAT1 inh STAT3c=8
CS(=O)(=O)c1ccc(C2=C(CNC(=O)c3nccs3)[C@H]3CC[C@@H](C2)N3Cc2ccco2)cc1 | / | / | -4 | / | / | /
O=c1[nH]c(=S)[nH]c(O)c1N=Nc1ccc2c(c1)OCO2 | 10 | 20 | 8 | -31 | 1 | 5
CNC(=O)Oc1ccc(-c2cn3cc(Cl)ccc3n2)cc1 | 28 | 55* | / | 11 | 8 | 84* | STAT3 inh-2=68*;NFkB inh STAT3ct=21*;STAT1 inh STAT3c=1
COC(=O)[C@]12OC[C@]34C([C@@H](O)[C@@H]1O)[C@]1(C)CC(=O)C(O)=C(C)[C@@H]1C[C@H]3OC(=O)[C@H](O)[C@@H]24 (stereo not given in full) | -2 | 28 | 65* | / | 5 | /
Cn1cccc1CN1CCN(C(=O)COc2ccccc2)CC1 | / | 5 | / | -2 | 1 | 4
CNC(=O)c1cccn(Cc2ccc(C(F)(F)F)cc2)c1=O | 24 | 0 | 31 | 37* | -4 | 46*
CC(C)(C)n1cc(C(=O)c2ccccc2OCCCF)cn1 | -17 | / | / | / | 6 | /
CN1C2CCC1/C(=C/c1ccccn1)C(=O)/C2=C\c1ccccn1 | ? | 41 | / | -118 | / | 53* | STAT3 inh-2=32;NFkB inh STAT3ct=-71;STAT1 inh STAT3c=-262
C[C@H]1O[C@@H](O[C@H]2[C@@H](O)C[C@H](O[C@H]3[C@@H](O)C[C@H](O[C@H]4CC[C@@]5(C)[C@H](CC[C@@H]6[C@@H]5CC[C@]5(C)[C@@H](C7=CC(=O)OC7)CC[C@]65O)C4)O[C@@H]3C)O[C@@H]2C)C[C@H](O)[C@@H]1O | 14 | 74* | / | -10 | / | 83* | STAT3 inh-2=81*;NFkB inh STAT3ct=-7;STAT1 inh STAT3c=-2;PPC1 cytotox=73*
SMILES | Hep lipid drop | PPC-1+TRAIL kill | TAG inh | STAT1 inh | Platelet DG rel | STAT3 inh-1 | others
COc1ccc2c(c1)/C(=C/c1cnc[nH]1)C(=O)N2 | -14 | / | 48 | / | 5 | /
CCC1C(c2cc(OC)c(OC)c(OC)c2)c2cc3c(cc2OC1N1CCCC1)OCO3 (stereo not given) | / | / | 45 | / | / | /
O=[N+]([O-])c1ccc(N2CCOCC2)c2c1no[n+]2[O-] | / | / | 121* | / | / | /
CC(C)(C)C1(CCO)C(=O)NC(=S)NC1=O | / | / | 4 | / | / | /
COc1ccc(C(SCC(NC(=O)OCc2ccccc2)C(=O)O)c2ccc(OC)cc2)cc1 (stereo not given) | / | / | 10 | / | / | /
Nc1ccccc1C(=O)OCCOc1ccccc1 | 28 | 21 | -11 | -10 | / | 58* | STAT3 inh-2=17;NFkB inh STAT3ct=-22;STAT1 inh STAT3c=-153
CN1OC[C@@H]2CN[C@H](c3ccc(Br)cc3)C[C@@H]21 | / | / | -1 | / | / | /
COC(=O)C1=C(C(=O)OC)C2OC1c1cc3ccccc3cc12 | / | / | 70* | / | / | /
CC(=O)Nc1ccc(OC(=O)c2ccccc2N)cc1 | -18 | 10 | / | -4 | 3 | 13
C[C@]12CCC3C(CC[C@H]4C[C@H](O)CC[C@]34C)C1C[C@@H](O)[C@H]2O (stereo not given in full) | / | / | 8 | / | / | /
COc1ccc(/C=N/N=C(/N)N[N+](=O)[O-])c(OC)c1 | / | 5 | 8 | -23 | 121* | 11
O=c1[nH]c(O)c(N=Nc2ccc3c(c2)OCCO3)c(=O)[nH]1 | 10 | 24 | 3 | 41* | 21 | 79*
COC1CCC(OC2CC(C3(C)CCC4(CC(O)C(C)C(C(C)/C=C(\C)C(=O)C(C)CC(C)C(=O)O)O4)O3)OC3(OC(C4OC(O)(CO)C(C)CC4C)CC3C)C2C)OC1C (stereo not given) | / | / | 97* | / | / | /
Ic1ccccc1CN[C@@H]1C2CCN(CC2)[C@@H]1C(c1ccccc1)c1ccccc1 | / | / | 74* | / | / | /
